Laboratory results as given in ChEMBL document CHEMBL1152603, “Comparative molecular field analysis and synthetic validation of a hydroxyamide-propofol binding and functional block of neuronal voltage-dependent sodium channels” (Bioorg Med Chem, 2009).
Active and inactive are the calls of the source. No cut-off for these calls is given here.

Columns and labels:
Rattus norvegicus [1] = organism: Rattus norvegicus; assay: Displacement of [3H]-BTX-B from neuronal voltage-gated sodium channel binding site 2 in rat hippocampal neurons at 40 uM; type: tissue-based; conditions: Hippocampus
In short: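 Inhibition of specifically bound [3H]-BTX-B measured at a single concentration of 40 μM, run in duplicate, and expressed as percent inhibition.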

[2] = Displacement of [3H]-BTX-B from neuronal voltage-gated sodium channel binding site 2 in rat hippocampal neurons; type: tissue-based, Hippocampus
Rattus norvegicus [3] = organism: Rattus norvegicus; assay: Inhibition of voltage-gated sodium channel in rat hippocampal neurons assessed as blocked of sodium current elicited at -10 mV for […] from holding potential -90 mV at 50 uM measured after washout by patch clamp method; type: tissue-based; conditions: Hippocampus
In short: (§1)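 Hippocampi from E18 rat embryos were trypsin-dissociated and plated on poly-L-lysine coverslips, then kept over a glial monolayer in serum-free MEM with N2 for up to 4 weeks. Whole-cell patch clamp was used. Bath (mM): NaCl 30, choline Cl 110, TEA-Cl 30, CdCl2 0.1, pH 7.3. Cells were held at −90 mV for 5 min first. Tonic current block was measured at 50 μM (n=5–7), followed by washout.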

Rattus norvegicus [4] = organism: Rattus norvegicus; assay: Inhibition of voltage-gated sodium channel in rat hippocampal neurons assessed as blocked of sodium current elicited at -10 mV for […] from holding potential -90 mV at 50 uM by patch clamp method; type: tissue-based; design: scale not given: the % may be the effect or the level left; conditions: Hippocampus; in short: as §1

| SMILES | Activity (Rattus norvegicus [1]) | IC50 [2] | Activity (Rattus norvegicus [3]) | Activity (Rattus norvegicus [4]) |
| --- | --- | --- | --- | --- |
| CC(C)c1cc(C(O)(C(N)=O)C(F)(F)F)cc(C(C)C)c1O (stereo unspecified) | 24.5% |  |  |  |
| CC(C)c1cc(CCCCC(O)(C(N)=O)C(F)(F)F)cc(C(C)C)c1O (stereo unspecified) | 67.1% | 22 µM | inactive | 59% |
| CC(C)c1cc(CCCCCCC(O)(C(N)=O)C(F)(F)F)cc(C(C)C)c1O (stereo unspecified) | 71.4% | 5.7 µM | inactive |  |
| CC(C)c1cccc(C(C)C)c1O | 16.6% |  |  |  |
| CC(C)c1cc(C2(C(F)(F)F)NC(=O)NC2=O)cc(C(C)C)c1O (stereo unspecified) | 55.1% |  |  |  |
| NC(=O)C(O)(c1ccccc1)C(F)(F)F (stereo unspecified) | 6.8% |  |  |  |
